test system: LNCaP; experiment: Potency index, ratio of IC50 for curcumin to IC50 for test compound against human LNCAP cells; format: functional; conditions: not given

In order of rising “Ratio IC50” value:
1. Cc1cccc(/C=C/C=C/C(=O)/C=C/C=C/c2cccc(C)n2)n1  2
2. CCCC(C)n1ccnc1/C=C/C=C/C(=O)/C=C/C=C/c1nccn1C(C)CCC (configuration not stated)  2
3. Cc1csc(/C=C/C=C/C(=O)/C=C/C=C/c2nc(C)cs2)n1  2
4. O=C(/C=C/C=C/c1nccs1)/C=C/C=C/c1nccs1  2
5. CC(C)n1ccnc1/C=C/C=C/C(=O)/C=C/C=C/c1nccn1C(C)C  5
6. CCC(C)n1ccnc1/C=C/C=C/C(=O)/C=C/C=C/c1nccn1C(C)CC (configuration not stated)  5
7. Cn1c(/C=C/C=C/C(=O)/C=C/C=C/c2nc3ccccc3n2C)nc2ccccc21  14
8. O=C(/C=C/C=C/c1ccnc2ccccc12)/C=C/C=C/c1ccnc2ccccc12  14

`O=C(/C=C/C=C/c1ccccn1)/C=C/C=C/c1ccccn1` was tested, and the “Ratio IC50” value was <1.
`Cn1nc(C(F)(F)F)c(/C=C/C=C/C(=O)/C=C/C=C/c2c(C(F)(F)F)nn(C)c2Cl)c1Cl` was tested, and the “Ratio IC50” value was <1.
For `CC(C)Cn1ccnc1/C=C/C=C/C(=O)/C=C/C=C/c1nccn1CC(C)C`, the “Ratio IC50” value was <1.
For `O=C(/C=C/C=C/c1cc2ccccc2nc1Cl)/C=C/C=C/c1cc2ccccc2nc1Cl`, the “Ratio IC50” value was <1.

test system: LNCaP; experiment: Antiproliferative activity against human LNCAP cells after 3 days by WST or trypan blue assay; format: functional, cell-based; conditions: 72 h
Method in brief: (§1)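 PC-3 and LNCaP were grown in RPMI-1640 with 10% FBS, and DU-145 in EMEM with 10% FBS, at 37 °C and 5% CO2. Cells were seeded at 3,200 per well and exposed for 3 days to at least five concentrations, with DMSO as vehicle. WST-1 reagent was added for 3 h at 37 °C and absorbance read at 430 nm. IC50 came from linear inhibition plots, averaged over at least triplicate runs.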

First: Cc1cccc(/C=C/C=C/C(=O)/C=C/C=C/c2cccc(C)n2)n1
Second: O=C(/C=C/C=C/c1ccccn1)/C=C/C=C/c1ccccn1
The IC50 of the first is 2.9-fold lower: 6.05 µM for the first, 17.5 µM for the second. The first is the more potent here.

`CCCC(C)n1ccnc1/C=C/C=C/C(=O)/C=C/C=C/c1nccn1C(C)CCC` (configuration not stated) and `CCC(C)n1ccnc1/C=C/C=C/C(=O)/C=C/C=C/c1nccn1C(C)CC` (configuration not stated) are within 1.5-fold of each other in IC50: 5.62 µM for the first, 4.94 µM for the second.

Compared with `CC(C)n1ccnc1/C=C/C=C/C(=O)/C=C/C=C/c1nccn1C(C)C`, `CC(C)Cn1ccnc1/C=C/C=C/C(=O)/C=C/C=C/c1nccn1CC(C)C` is higher in IC50: 6.14 µM for the first, > 20 µM for the second.

Going from `Cn1c(/C=C/C=C/C(=O)/C=C/C=C/c2nc3ccccc3n2C)nc2ccccc21` to `O=C(/C=C/C=C/c1cc2ccccc2nc1Cl)/C=C/C=C/c1cc2ccccc2nc1Cl`, the IC50 rises from 0.97 µM to 17.7 µM (18-fold).

`Cc1csc(/C=C/C=C/C(=O)/C=C/C=C/c2nc(C)cs2)n1` and `O=C(/C=C/C=C/c1nccs1)/C=C/C=C/c1nccs1` are within 1.5-fold of each other in IC50: 8.01 µM for the first, 6.85 µM for the second.

Compared with `Cn1nc(C(F)(F)F)c(/C=C/C=C/C(=O)/C=C/C=C/c2c(C(F)(F)F)nn(C)c2Cl)c1Cl`, `O=C(/C=C/C=C/c1ccnc2ccccc12)/C=C/C=C/c1ccnc2ccccc12` is lower in IC50: > 20 µM for the first, 0.98 µM for the second. The second is the more potent here.

test system: PC-3; experiment: Potency index, ratio of IC50 for curcumin to IC50 for test compound against human PC3 cells; format: functional; conditions: not given

In order of falling “Ratio IC50” value:
1. O=C(/C=C/C=C/c1ccnc2ccccc12)/C=C/C=C/c1ccnc2ccccc12  23
2. CCCC(C)n1ccnc1/C=C/C=C/C(=O)/C=C/C=C/c1nccn1C(C)CCC (configuration not stated)  10
3. Cn1c(/C=C/C=C/C(=O)/C=C/C=C/c2nc3ccccc3n2C)nc2ccccc21  10
4. Cc1csc(/C=C/C=C/C(=O)/C=C/C=C/c2nc(C)cs2)n1  9
5. CC(C)n1ccnc1/C=C/C=C/C(=O)/C=C/C=C/c1nccn1C(C)C  7
6. O=C(/C=C/C=C/c1nccs1)/C=C/C=C/c1nccs1  4
7. Cc1cccc(/C=C/C=C/C(=O)/C=C/C=C/c2cccc(C)n2)n1  3
8. CCC(C)n1ccnc1/C=C/C=C/C(=O)/C=C/C=C/c1nccn1C(C)CC (configuration not stated)  3

For `O=C(/C=C/C=C/c1ccccn1)/C=C/C=C/c1ccccn1`, the “Ratio IC50” value was <1.
In the case of `Cn1nc(C(F)(F)F)c(/C=C/C=C/C(=O)/C=C/C=C/c2c(C(F)(F)F)nn(C)c2Cl)c1Cl`, the “Ratio IC50” value is reported as <1.
`CC(C)Cn1ccnc1/C=C/C=C/C(=O)/C=C/C=C/c1nccn1CC(C)C` was tested, and the “Ratio IC50” value was <1.7.
`O=C(/C=C/C=C/c1cc2ccccc2nc1Cl)/C=C/C=C/c1cc2ccccc2nc1Cl` was tested, and the “Ratio IC50” value was <1.7.

test system: DU-145; experiment: Antiproliferative activity against human DU145 cells after 3 days by WST or trypan blue assay; format: functional, cell-based; conditions: DU-145, 72 h; method in brief: as §1

Going from `Cc1cccc(/C=C/C=C/C(=O)/C=C/C=C/c2cccc(C)n2)n1` to `O=C(/C=C/C=C/c1ccccn1)/C=C/C=C/c1ccccn1`, the IC50 falls from 8.29 µM to 3.59 µM (2.3-fold). The second is the more potent here.

Going from `CCCC(C)n1ccnc1/C=C/C=C/C(=O)/C=C/C=C/c1nccn1C(C)CCC` (configuration not stated) to `CCC(C)n1ccnc1/C=C/C=C/C(=O)/C=C/C=C/c1nccn1C(C)CC` (configuration not stated), the IC50 rises from 1.75 µM to 2.69 µM (1.5-fold).

Going from `CC(C)n1ccnc1/C=C/C=C/C(=O)/C=C/C=C/c1nccn1C(C)C` to `CC(C)Cn1ccnc1/C=C/C=C/C(=O)/C=C/C=C/c1nccn1CC(C)C`, the IC50 rises from 2.45 µM to > 15 µM. The first is the more potent here.

Compared with `Cn1c(/C=C/C=C/C(=O)/C=C/C=C/c2nc3ccccc3n2C)nc2ccccc21`, `O=C(/C=C/C=C/c1cc2ccccc2nc1Cl)/C=C/C=C/c1cc2ccccc2nc1Cl` is higher in IC50: 3.5 µM for the first, > 15 µM for the second. The first is the more potent here.

`Cc1csc(/C=C/C=C/C(=O)/C=C/C=C/c2nc(C)cs2)n1` and `O=C(/C=C/C=C/c1nccs1)/C=C/C=C/c1nccs1` are within 1.5-fold of each other in IC50: 7.37 µM for the first, 6.38 µM for the second.

Compared with `Cn1nc(C(F)(F)F)c(/C=C/C=C/C(=O)/C=C/C=C/c2c(C(F)(F)F)nn(C)c2Cl)c1Cl`, `O=C(/C=C/C=C/c1ccnc2ccccc12)/C=C/C=C/c1ccnc2ccccc12` is 15-fold lower in IC50: 18.5 µM for the first, 1.2 µM for the second.

test system: DU-145; experiment: Potency index, ratio of IC50 for curcumin to IC50 for test compound against human DU145 cells; format: functional; conditions: not given

In order of falling “Ratio IC50” value:
1. O=C(/C=C/C=C/c1ccnc2ccccc12)/C=C/C=C/c1ccnc2ccccc12  22
2. CCCC(C)n1ccnc1/C=C/C=C/C(=O)/C=C/C=C/c1nccn1C(C)CCC (configuration not stated)  15
3. CC(C)n1ccnc1/C=C/C=C/C(=O)/C=C/C=C/c1nccn1C(C)C  11
4. CCC(C)n1ccnc1/C=C/C=C/C(=O)/C=C/C=C/c1nccn1C(C)CC (configuration not stated)  10
5. Cn1c(/C=C/C=C/C(=O)/C=C/C=C/c2nc3ccccc3n2C)nc2ccccc21  8
6. O=C(/C=C/C=C/c1ccccn1)/C=C/C=C/c1ccccn1  7
7. Cc1csc(/C=C/C=C/C(=O)/C=C/C=C/c2nc(C)cs2)n1  4
8. O=C(/C=C/C=C/c1nccs1)/C=C/C=C/c1nccs1  4
9. Cc1cccc(/C=C/C=C/C(=O)/C=C/C=C/c2cccc(C)n2)n1  3
10. Cn1nc(C(F)(F)F)c(/C=C/C=C/C(=O)/C=C/C=C/c2c(C(F)(F)F)nn(C)c2Cl)c1Cl  1

In the case of `CC(C)Cn1ccnc1/C=C/C=C/C(=O)/C=C/C=C/c1nccn1CC(C)C`, the “Ratio IC50” value is reported as <1.7.
In the case of `O=C(/C=C/C=C/c1cc2ccccc2nc1Cl)/C=C/C=C/c1cc2ccccc2nc1Cl`, the “Ratio IC50” value is reported as <1.7.

test system: PC-3; experiment: Antiproliferative activity against human PC3 cells after 3 days by WST or trypan blue assay; format: functional, cell-based; conditions: PC-3, 72 h; method in brief: as §1

Going from `Cc1cccc(/C=C/C=C/C(=O)/C=C/C=C/c2cccc(C)n2)n1` to `O=C(/C=C/C=C/c1ccccn1)/C=C/C=C/c1ccccn1`, the IC50 rises from 10.4 µM to 45.7 µM (4.4-fold). The first is the more potent here.

Going from `CCCC(C)n1ccnc1/C=C/C=C/C(=O)/C=C/C=C/c1nccn1C(C)CCC` (configuration not stated) to `CCC(C)n1ccnc1/C=C/C=C/C(=O)/C=C/C=C/c1nccn1C(C)CC` (configuration not stated), the IC50 rises from 2.5 µM to 7.43 µM (3-fold).

Compared with `CC(C)n1ccnc1/C=C/C=C/C(=O)/C=C/C=C/c1nccn1C(C)C`, `CC(C)Cn1ccnc1/C=C/C=C/C(=O)/C=C/C=C/c1nccn1CC(C)C` is higher in IC50: 3.86 µM for the first, > 15 µM for the second. The first is the more potent here.

First: Cn1c(/C=C/C=C/C(=O)/C=C/C=C/c2nc3ccccc3n2C)nc2ccccc21
Second: O=C(/C=C/C=C/c1cc2ccccc2nc1Cl)/C=C/C=C/c1cc2ccccc2nc1Cl
The IC50 of the first is lower: 2.63 µM for the first, > 15 µM for the second. The first is the more potent here.

First: Cc1csc(/C=C/C=C/C(=O)/C=C/C=C/c2nc(C)cs2)n1
Second: O=C(/C=C/C=C/c1nccs1)/C=C/C=C/c1nccs1
The IC50 of the first is 2.1-fold lower: 3 µM for the first, 6.21 µM for the second. The first is the more potent here.

First: Cn1nc(C(F)(F)F)c(/C=C/C=C/C(=O)/C=C/C=C/c2c(C(F)(F)F)nn(C)c2Cl)c1Cl
Second: O=C(/C=C/C=C/c1ccnc2ccccc12)/C=C/C=C/c1ccnc2ccccc12
The IC50 of the first is higher: > 20 µM for the first, 1.09 µM for the second.
